Target: Monoacylglycerol lipase ABHD6 (Mus musculus) (UniProt Q8R2Y0)
Assay: brain ABHD6 inhibition after oral dosing, late-stage follow-up, in vivo study for DAGLb inhibitor project, gel-based competitive ABPP, fluorescence, mouse, set 2 (AID 602343)
Details: stronger effect = higher value
Outline: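 Assay system: mouse brain membrane ABHD6, in vivo dosing; also added: HT-01 BODIPY activity-based probe, 1 µM final; timing: Brains taken 4 h post-dose, probe labeling 30 min at 37 °C; signal: in-gel fluorescence band density; benchmarks: vehicle high, gel background low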

[1] = dose or concentration not given here
[2] = measured here: inhibition at 1 mg/kg p.o.
[3] = measured here: inhibition at 5 mg/kg p.o.

Monoacylglycerol lipase ABHD6 (Mus musculus), sequence (Q8R2Y0 whole entry, looked up): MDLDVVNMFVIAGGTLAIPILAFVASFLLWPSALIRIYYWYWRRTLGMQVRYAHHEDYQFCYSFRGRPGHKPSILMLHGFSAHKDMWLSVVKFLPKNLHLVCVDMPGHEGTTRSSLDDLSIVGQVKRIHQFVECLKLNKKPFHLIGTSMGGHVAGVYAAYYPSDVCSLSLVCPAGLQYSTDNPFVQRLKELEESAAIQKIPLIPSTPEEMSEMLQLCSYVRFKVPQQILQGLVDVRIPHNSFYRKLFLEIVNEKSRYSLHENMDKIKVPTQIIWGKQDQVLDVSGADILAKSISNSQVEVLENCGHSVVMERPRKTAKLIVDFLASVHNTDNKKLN

Row | Structure (SMILES) | inhibition [1] | inhibition [2] | inhibition [3]
1 | COc1ccc(-c2ccc(-c3cn(C(=O)N4CCCCC4c4ccccc4)nn3)cc2)cc1 (centres undefined) | 99% | 55% | 55%
2 | O=C(N1CCCCC1Cc1ccccc1)n1cc(-c2ccc(-c3ccccc3)cc2)nn1 (centres undefined) | 100% | 0% | 99%
3 | COc1ccccc1-c1ccc(-c2cn(C(=O)N3CCCCC3Cc3ccccc3)nn2)cc1 (centres undefined) | 99% | 30% | 95%
